Laboratory results as given in ChEMBL document CHEMBL4725393, “Prodrug Strategies to Improve the Solubility of the HCV NS5A Inhibitor Pibrentasvir (ABT-530)” (J Med Chem, 2020).
Values after ≈ are worked out from the molar mass of the structure shown.

Experiments:
[1] = Cmax in CD1 mouse assessed as pibrentasvir1 level at 6 mg/kg, po measured up to 24 hrs; assay type: ADME, organism-based; parameters: route oral, dose 6 mg/kg, time <=24; settings: in vivo
Summary of the method: (§1)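 CD-1 mice with free access to food and water received an oral gavage of prodrug or PIB at 10 mL/kg in 0.2% HPMC. The dose was adjusted for prodrug MW to equal 6 mg/kg PIB. K2EDTA blood was drawn at 0.25, 0.5, 1, 3, 6, 9, 12 and 24 h. Plasma was spun at 3200 x g for 5 min at ~4°C and stored below -15°C. PIB and prodrug were measured; AUC in ng·h/mL, Cmax in ng/mL.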

[2] = Equilibrium solubility of compound at pH 7.4 incubated for 24 to 48 hrs by HPLC analysis; assay type: physicochemical; settings: buffer, time 24-48 hrs
Summary of the method: (§2)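 For equilibrium solubility, excess solid was added to 3–4 mL of medium, in triplicate. Suspension pH was read after equilibration. Solids were removed by centrifugation at 4000 rpm at 25 °C, and the supernatant was passed through a 0.45 µm filter, discarding the first 2 mL. The filtrate was quantified by HPLC against standard curves.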

[3] = Solubility in FeSSIF at pH 5; assay type: physicochemical; summary of the method: as §2
[4] = Equilibrium solubility of compound at pH 1 incubated for 24 to 48 hrs by HPLC analysis; assay type: physicochemical; settings: buffer, time 24-48 hrs; summary of the method: as §2
[5] = Stability of compound at pH 1 assessed as prodrug remaining level at 125 ug/ml incubated for 24 hrs by HPLC analysis; assay type: physicochemical; settings: buffer, pH 1, 24 h, at 125 µg/mL
Summary of the method: (§3)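 A DMSO stock of about 1.25 mg/mL was diluted into 0.1 N HCl (pH 1) or 50 mM phosphate buffer (pH 7.4), giving final concentrations of ~125 µg/mL prodrug and 10% DMSO. The solution was filtered and held at 37 °C in the HPLC autosampler, with injections at several times over 24 h. Percent remaining was calculated from prodrug peak area relative to t0.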

[6] = Stability of compound at pH 7.4 assessed as prodrug remaining level at 125 ug/ml incubated for 24 hrs by HPLC analysis; assay type: physicochemical; settings: buffer, pH 7.4, 24 h, at 125 µg/mL; summary of the method: as §3
[7] = Cmax in beagle dog assessed as pibrentasvir1 level at 40 mg, po measured up to 24 hrs; assay type: ADME, organism-based, Canis lupus familiaris; parameters: route oral, dose 40 mg, time <=24; settings: in vivo
Summary of the method: (§4)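 The dose equalled 40 mg PIB after adjustment for prodrug MW. Food was returned at 12 h. K2EDTA plasma was sampled at 0.25–24 h. Cmax is in ng/mL and AUC in ng·h/mL.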

[8] = AUC in beagle dog assessed as pibrentasvir1 level at 40 mg, po measured up to 24 hrs; assay type: ADME, organism-based, Canis lupus familiaris; parameters: route oral, dose 40 mg, time <=24; settings: in vivo; summary of the method: as §4
[9] = AUC in CD1 mouse assessed as pibrentasvir1 level at 6 mg/kg, po measured up to 24 hrs; assay type: ADME, organism-based; parameters: route oral, dose 6 mg/kg, time <=24; settings: in vivo; summary of the method: as §1
[10] = Half life of compound at pH 7.4 at 125 ug/ml at 37 degC by HPLC analysis; assay type: physicochemical; settings: dose 125 µg/ml
[11] = AUC in cynomolgus monkey at 2 mg/kg, po measured up to 12 hrs; assay type: ADME, organism-based, Macaca fascicularis; parameters: route oral, dose 2 mg/kg, time <=12; settings: in vivo
Summary of the method: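 Female cynomolgus monkeys were fasted overnight and dosed by gastric intubation with a suspension in 0.5% HPMC at 0.5 mL/kg. The dose was MW-adjusted to 2 mg/kg PIB equivalent, and food was returned at 4 h. Plasma was collected at intervals up to 12 h and assayed for PIB and prodrug to give AUC in ng·h/mL.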

[12] = AUC in beagle dog at 40 mg, po measured up to 24 hrs; assay type: ADME, organism-based, Canis lupus familiaris; parameters: route oral, dose 40 mg, time <=24; settings: in vivo; summary of the method: as §4
[13] = Cmax in CD1 mouse assessed as pibrentasvir1 level at 3 mg/kg, po measured up to 24 hrs; assay type: ADME, organism-based; parameters: route oral, dose 3 mg/kg, time <=24; settings: in vivo
Summary of the method: (§5)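 CD-1 mice, fed ad libitum, were dosed orally at a prodrug-MW-adjusted dose equal to 3 mg/kg PIB, as a solution or suspension. Serial K2EDTA blood samples were taken from 0.25 to 24 h. Plasma was separated by centrifugation and kept frozen. PIB and prodrug levels were reported as Cmax (ng/mL) and AUC (ng·h/mL).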

[14] = AUC in CD1 mouse assessed as pibrentasvir1 level at 3 mg/kg, po measured up to 24 hrs; assay type: ADME, organism-based; parameters: route oral, dose 3 mg/kg, time <=24; settings: in vivo; summary of the method: as §5
[15] = Cmax in beagle dog at 40 mg, po measured up to 24 hrs; assay type: ADME, organism-based, Canis lupus familiaris; parameters: route oral, dose 40 mg, time <=24; settings: in vivo; summary of the method: as §4
[16] = Cmax in CD1 mouse at 3 mg/kg, po measured up to 24 hrs; assay type: ADME, organism-based; parameters: route oral, dose 3 mg/kg, time <=24; settings: in vivo; summary of the method: as §5
[17] = AUC in CD1 mouse at 3 mg/kg, po measured up to 24 hrs; assay type: ADME, organism-based; parameters: route oral, dose 3 mg/kg, time <=24; settings: in vivo; summary of the method: as §5
[18] = AUC in CD1 mouse at 6 mg/kg, po measured up to 24 hrs; assay type: ADME, organism-based; parameters: route oral, dose 6 mg/kg, time <=24; settings: in vivo; summary of the method: as §1
[19] = Apparent permeability in MDCK cells; assay type: ADME, cell-based, Canis lupus familiaris; settings: dog
[20] = Lipophilicity, logD of compound; assay type: physicochemical; settings: octanol/water
[21] = Aqueous solubility of compound at pH 7; assay type: physicochemical
[22] = Aqueous solubility of compound at pH 2; assay type: physicochemical
[23] = Permeability by PAMPA; assay type: ADME
[24] = Protein binding in human plasma; assay type: ADME, cell-free; settings: read-out: PPB (converted)

Structure (SMILES) | Cmax [1] [ng/mL] | solubility thermodynamic [2] [µg/mL] | solubility [3] [µg/mL] | solubility thermodynamic [4] [µg/mL] | Stabilty [5] [%] | Stabilty [6] [%] | Cmax [7] [ng/mL] | AUC [8] [ng·h/mL] | AUC [9] [ng·h/mL] | half-life at 125 ug/ml [10] [h] | AUC at 12 h [11] [ng·h/mL] | Cmax [13] [ng/mL] | AUC [14] [ng·h/mL] | further results
COC(=O)N[C@H](C(=O)N1CCC[C@H]1c1nc2cc(F)c([C@H]3CC[C@H](c4cc5nc([C@@H]6CCCN6C(=O)[C@@H](NC(=O)OC)[C@@H](C)OC)n(COC(=O)CC(C)(C)c6c(C)cc(C)cc6OP(=O)(O)O)c5cc4F)N3c3cc(F)c(N4CCC(c5ccc(F)cc5)CC4)c(F)c3)cc2[nH]1)[C@@H](C)OC | 1210 | 0.5 (≈ 0.35 µM) | 794 (≈ 556 µM) | 572 (≈ 401 µM) | 87 | 100 | 249 | 3210 | 20600 | > 72 | 240 |  |  | 
COC(=O)N[C@H](C(=O)N1CCC[C@H]1c1nc2cc(F)c([C@H]3CC[C@H](c4cc5nc([C@@H]6CCCN6C(=O)[C@@H](NC(=O)OC)[C@@H](C)OC)n(COC(=O)[C@@H](N)C(C)C)c5cc4F)N3c3cc(F)c(N4CCC(c5ccc(F)cc5)CC4)c(F)c3)cc2[nH]1)[C@@H](C)OC |  | < 0.1 | > 1000 | > 1000 | 78 | 5 | 379 | 3940 |  |  |  | 129 | 2340 | AUC at 24 h [12]: 568 ng·h/mL
COC(=O)N[C@H](C(=O)N1CCC[C@H]1c1nc2cc(F)c([C@H]3CC[C@H](c4cc5c(cc4F)nc([C@@H]4CCCN4C(=O)[C@@H](NC(=O)OC)[C@@H](C)OC)n5COP(=O)(O)O)N3c3cc(F)c(N4CCC(c5ccc(F)cc5)CC4)c(F)c3)cc2[nH]1)[C@@H](C)OC |  | > 4000 |  | > 4000 | 100 | 100 | 152 | 1470 |  |  |  | 17 | 278 | Cmax [15]: 20 ng/mL; AUC at 24 h [12]: 93 ng·h/mL; Cmax [16]: 2.2 ng/mL; AUC at 24 h [17]: 12.6 ng·h/mL
COC(=O)N[C@H](C(=O)N1CCC[C@H]1c1nc2cc(F)c([C@H]3CC[C@H](c4cc5nc([C@@H]6CCCN6C(=O)[C@@H](NC(=O)OC)[C@@H](C)OC)n(COP(=O)(O)O)c5cc4F)N3c3cc(F)c(N4CCC(c5ccc(F)cc5)CC4)c(F)c3)cc2[nH]1)[C@@H](C)OC |  | 6.4 (≈ 5.23 µM) |  | 37.3 (≈ 30.5 µM) | 100 | 100 | 55 | 429 |  | > 72 | 160 | 141 | 2660 | 
COC(=O)N[C@H](C(=O)N1CCC[C@H]1c1nc2cc(F)c([C@H]3CC[C@H](c4cc5nc([C@@H]6CCCN6C(=O)[C@@H](NC(=O)OC)[C@@H](C)OC)n(COC(=O)[C@@H](NC(=O)COP(=O)(O)O)C(C)C)c5cc4F)N3c3cc(F)c(N4CCC(c5ccc(F)cc5)CC4)c(F)c3)cc2[nH]1)[C@@H](C)OC |  | 0.7 (≈ 0.507 µM) |  | 186 (≈ 135 µM) | 97 | 31 | 112 | 1210 |  | < 24 |  | 216 | 3710 | 
COC(=O)N[C@H](C(=O)N1CCC[C@H]1c1nc2cc(F)c([C@H]3CC[C@H](c4cc5c(cc4F)nc([C@@H]4CCCN4C(=O)[C@@H](NC(=O)OC)[C@@H](C)OC)n5COC(=O)[C@@H](NC(=O)OCOP(=O)(O)O)C(C)C)N3c3cc(F)c(N4CCC(c5ccc(F)cc5)CC4)c(F)c3)cc2[nH]1)[C@@H](C)OC | 513 | > 1000 | > 1000 | 271 (≈ 194 µM) | 95 | 28 |  |  | 8930 | < 24 |  |  |  | 
COC(=O)N[C@H](C(=O)N1CCC[C@H]1c1nc2cc(F)c([C@H]3CC[C@H](c4cc5nc([C@@H]6CCCN6C(=O)[C@@H](NC(=O)OC)[C@@H](C)OC)n(COC(=O)Cc6ccc(OP(=O)(O)O)cc6)c5cc4F)N3c3cc(F)c(N4CCC(c5ccc(F)cc5)CC4)c(F)c3)cc2[nH]1)[C@@H](C)OC | 905 | 135 (≈ 99.5 µM) | > 1000 | 45 (≈ 33.2 µM) | 74 | 71 | 155 | 1920 | 16100 | > 24 | 197 |  |  | 
COC(=O)N[C@H](C(=O)N1CCC[C@H]1c1nc2cc(F)c([C@H]3CC[C@H](c4cc5nc([C@@H]6CCCN6C(=O)[C@@H](NC(=O)OC)[C@@H](C)OC)n(COC(=O)[C@@H](NC(=O)/C=C/C(=O)O)C(C)C)c5cc4F)N3c3cc(F)c(N4CCC(c5ccc(F)cc5)CC4)c(F)c3)cc2[nH]1)[C@@H](C)OC | 15 | < 0.2 | 542 (≈ 404 µM) | 203 (≈ 151 µM) | 97 | 67 |  |  | 231 |  |  |  |  | AUC at 24 h [18]: 354 ng·h/mL
COC(=O)N[C@H](C(=O)N1CCC[C@H]1c1nc2cc([C@H]3CC[C@H](c4cc5nc([C@@H]6CCCN6C(=O)[C@@H](NC(=O)OC)[C@@H](C)OC)n(COP(=O)(O)O)c5cc4F)N3c3cc(F)c(N4CCC(c5ccc(F)cc5)CC4)c(F)c3)c(F)cc2n1COP(=O)(O)O)[C@@H](C)OC |  | 123 (≈ 92.1 µM) |  | 135 (≈ 101 µM) | 100 |  | 40 | 355 |  |  |  | 396 | 6070 | 
CC(C)(C)[C@@H]1NC(=O)O[C@@H]2CCC[C@H]2OC/C=C/C(F)(F)c2nc3ccccc3nc2O[C@@H]2C[C@@H](C(=O)N[C@]3(C(=O)NS(=O)(=O)C4(C)CC4)C[C@H]3C(F)F)N(C2)C1=O [GLECAPREVIR] |  |  | 40 (≈ 47.7 µM) |  |  |  |  |  |  |  |  |  |  | Papp [19]: 1.4 ×10⁻⁶ cm/s; logD [20]: 2.5; solubility [21]: 300 µg/mL (≈ 358 µM); solubility [22]: < 100 µg/mL; Papp [23]: 5.2 ×10⁻⁶ cm/s; fraction unbound [24]: 0.025
